Here are results for 2 compounds from ChEMBL document CHEMBL3600374, “Dual inhibitors of the dengue and West Nile virus NS2B-NS3 proteases: Synthesis, biological evaluation and docking studies of novel peptide-hybrids” (Bioorg Med Chem, 2015).

The source made the active and inactive calls. The calls are words filed in the database; no cut-off is given here.

Test [1] deals with T1, Genome polyprotein (West Nile virus, UniProt P06935). The experiment in a line: Inhibition of WNV NS2B-NS3 protease expressed in Escherichia coli BL21 lambda (DE3) cells using Abz-Gly-Leu-Lys-Arg-Gly-Gly-3-(NO2)Tyr as substrate preincubated for 15 mins followed by substrate addition measured for 15 mins by FRET assay. In outline:
(§1)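 IC50 by FRET assay at substrate 50 μM; DENV protease at 100 nM, WNV protease at 150 nM. Measured in triplicate.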

The test system of test [2] is dengue virus type 2. The experiment in a line: Inhibition of DENV serotype 2 NS2B-NS3 protease expressed in Escherichia coli BL21 lambda (DE3) cells using Abz-Nle-Lys-Arg-Arg-Ser-3-(NO2)Tyr as substrate at 50 uM preincubated for 15 mins followed by substrate addition measured for 15 mins by FRET assay relative to control.
Test [3] concerns the target Genome polyprotein (West Nile virus) (UniProt P06935). The experiment in a line: Competitive inhibition of WNV NS2B-NS3 protease expressed in Escherichia coli BL21 lambda (DE3) cells using Abz-Gly-Leu-Lys-Arg-Gly-Gly-3-(NO2)Tyr as substrate at 0.5 to 6 uM preincubated for 15 mins followed by substrate addition measured for 15 mins by Cheng-Prusoff plot analysis. In outline:
(§2)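 WNV protease, FRET read-out. Substrate at 50, 100, 150, 200 μM; inhibitor at 0, 0.5, 1, 2, 3, 4, 5, 6 μM; triplicates repeated three times, 12 outliers of 288 values excluded. Ki taken from the Cheng-Prusoff plot (Y-intercept of IC50 vs substrate) or the Dixon plot (mean of line intersections).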

For test [4], the target named is T1, Genome polyprotein. The experiment in a line: Competitive inhibition of WNV NS2B-NS3 protease expressed in Escherichia coli BL21 lambda (DE3) cells using Abz-Gly-Leu-Lys-Arg-Gly-Gly-3-(NO2)Tyr as substrate preincubated for 15 mins followed by substrate addition measured for 15 mins by Cheng-Prusoff plot analysis. In outline: as §2
Test [5] has as its target Genome polyprotein (West Nile virus) (UniProt P06935). The experiment in a line: Inhibition of WNV NS2B-NS3 protease expressed in Escherichia coli BL21 lambda (DE3) cells using Abz-Gly-Leu-Lys-Arg-Gly-Gly-3-(NO2)Tyr as substrate at 50 uM preincubated for 15 mins followed by substrate addition measured for 15 mins by FRET assay relative to control.
The nature of test [6]: Inhibition of DENV serotype 2 NS2B-NS3 protease expressed in Escherichia coli BL21 lambda (DE3) cells using Abz-Nle-Lys-Arg-Arg-Ser-3-(NO2)Tyr as substrate preincubated for 15 mins followed by substrate addition measured for 15 mins by FRET assay. Also on record: species or system dengue virus type 2. In outline: as §1
Test [7] addresses T1, Genome polyprotein. The experiment in a line: Inhibition of WNV NS2B-NS3 protease expressed in Escherichia coli BL21 lambda (DE3) cells using Abz-Gly-Leu-Lys-Arg-Gly-Gly-3-(NO2)Tyr as substrate preincubated for 15 mins followed by substrate addition measured for 15 mins by Dixon plot analysis. Summed up: as §2
Test [8] has as its target Prothrombin (Homo sapiens) (UniProt P00734). The experiment in a line: Inhibition of thrombin (unknown origin) using Boc-Val-Pro-Arg-AMC as substrate at 25 uM preincubated for 15 mins followed by substrate addition measured for 10 mins by FRET assay relative to control.
Test [9] concerns dengue virus type 2. The experiment in a line: Competitive inhibition of DENV serotype 2 NS2B-NS3 protease expressed in Escherichia coli BL21 lambda (DE3) cells using Abz-Nle-Lys-Arg-Arg-Ser-3-(NO2)Tyr as substrate at 0.25 to 3 uM preincubated for 15 mins followed by substrate addition measured for 15 mins by Cornish-Bowden plot analysis. Summed up:
(§3)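 DENV serotype 2 protease, FRET read-out. Substrate at 50, 100, 150, 200 μM; inhibitor at 0, 0.25, 0.5, 1, 1.5, 2, 2.5, 3 μM; triplicates, two outliers of 96 values excluded. Ki taken from the Cheng-Prusoff plot (IC50 vs substrate, Y-intercept), the Dixon plot (mean of line intersections), or the Cornish-Bowden plot.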

Test [10] in a line: Competitive inhibition of DENV serotype 2 NS2B-NS3 protease expressed in Escherichia coli BL21 lambda (DE3) cells using Abz-Nle-Lys-Arg-Arg-Ser-3-(NO2)Tyr as substrate preincubated for 15 mins followed by substrate addition measured for 15 mins by Cheng-Prusoff plot analysis. Also noted: species or system dengue virus type 2. Summed up: as §3
The subject of test [11] is dengue virus type 2. The experiment in a line: Binding affinity to DENV serotype 2 NS2B-NS3 protease expressed in Escherichia coli BL21 lambda (DE3) cells by fluorescence quenching assay in absence of DENV protease inhibitor aprotinin. Summed up:
(§4)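 DENV protease held at 1 μM, aprotinin at 10 μM, inhibitor at 0, 0.5, 1, 2, 5, 10, 20, 30, 40, 48 μM. Read-out is the intrinsic Trp50 fluorescence of the protease, measured with and without aprotinin. Readings with aprotinin corrected for aprotinin's own fluorescence.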

Test [12] concerns dengue virus type 2. The experiment in a line: Binding affinity to DENV serotype 2 NS2B-NS3 protease expressed in Escherichia coli BL21 lambda (DE3) cells at 0.5 to 48 uM by fluorescence quenching assay in presence of DENV protease inhibitor aprotinin. Summed up:
as §4

Test [13] is described as follows: Inhibition of DENV serotype 2 NS2B-NS3 protease expressed in Escherichia coli BL21 lambda (DE3) cells using Abz-Nle-Lys-Arg-Arg-Ser-3-(NO2)Tyr as substrate preincubated for 15 mins followed by substrate addition measured for 15 mins by Dixon plot analysis. Also noted: species or system dengue virus type 2. Summed up: as §3

T1 sequence (P06935 1371-1501 limits assumed): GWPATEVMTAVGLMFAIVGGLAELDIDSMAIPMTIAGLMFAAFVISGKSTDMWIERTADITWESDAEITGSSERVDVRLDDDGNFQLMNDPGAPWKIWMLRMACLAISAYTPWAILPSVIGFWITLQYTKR
T1 sequence (P06935 1502-2120 limits assumed): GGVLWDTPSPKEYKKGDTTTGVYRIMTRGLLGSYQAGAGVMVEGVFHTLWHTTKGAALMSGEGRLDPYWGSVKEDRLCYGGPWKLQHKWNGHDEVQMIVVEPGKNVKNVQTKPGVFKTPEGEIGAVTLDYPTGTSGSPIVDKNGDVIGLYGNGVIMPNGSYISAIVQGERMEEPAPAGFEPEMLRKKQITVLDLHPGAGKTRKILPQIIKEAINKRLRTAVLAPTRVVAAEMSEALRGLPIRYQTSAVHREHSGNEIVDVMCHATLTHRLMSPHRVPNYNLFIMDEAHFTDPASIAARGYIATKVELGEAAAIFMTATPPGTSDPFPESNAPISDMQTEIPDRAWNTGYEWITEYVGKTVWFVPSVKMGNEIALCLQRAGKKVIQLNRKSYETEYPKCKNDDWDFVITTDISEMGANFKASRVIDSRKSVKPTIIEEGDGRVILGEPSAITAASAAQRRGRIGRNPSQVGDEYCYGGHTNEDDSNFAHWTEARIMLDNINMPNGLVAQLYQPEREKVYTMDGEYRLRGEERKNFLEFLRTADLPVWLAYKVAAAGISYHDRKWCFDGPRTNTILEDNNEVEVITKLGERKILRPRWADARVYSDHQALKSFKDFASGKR
Chain of Genome polyprotein (West Nile virus) (P06935 whole entry): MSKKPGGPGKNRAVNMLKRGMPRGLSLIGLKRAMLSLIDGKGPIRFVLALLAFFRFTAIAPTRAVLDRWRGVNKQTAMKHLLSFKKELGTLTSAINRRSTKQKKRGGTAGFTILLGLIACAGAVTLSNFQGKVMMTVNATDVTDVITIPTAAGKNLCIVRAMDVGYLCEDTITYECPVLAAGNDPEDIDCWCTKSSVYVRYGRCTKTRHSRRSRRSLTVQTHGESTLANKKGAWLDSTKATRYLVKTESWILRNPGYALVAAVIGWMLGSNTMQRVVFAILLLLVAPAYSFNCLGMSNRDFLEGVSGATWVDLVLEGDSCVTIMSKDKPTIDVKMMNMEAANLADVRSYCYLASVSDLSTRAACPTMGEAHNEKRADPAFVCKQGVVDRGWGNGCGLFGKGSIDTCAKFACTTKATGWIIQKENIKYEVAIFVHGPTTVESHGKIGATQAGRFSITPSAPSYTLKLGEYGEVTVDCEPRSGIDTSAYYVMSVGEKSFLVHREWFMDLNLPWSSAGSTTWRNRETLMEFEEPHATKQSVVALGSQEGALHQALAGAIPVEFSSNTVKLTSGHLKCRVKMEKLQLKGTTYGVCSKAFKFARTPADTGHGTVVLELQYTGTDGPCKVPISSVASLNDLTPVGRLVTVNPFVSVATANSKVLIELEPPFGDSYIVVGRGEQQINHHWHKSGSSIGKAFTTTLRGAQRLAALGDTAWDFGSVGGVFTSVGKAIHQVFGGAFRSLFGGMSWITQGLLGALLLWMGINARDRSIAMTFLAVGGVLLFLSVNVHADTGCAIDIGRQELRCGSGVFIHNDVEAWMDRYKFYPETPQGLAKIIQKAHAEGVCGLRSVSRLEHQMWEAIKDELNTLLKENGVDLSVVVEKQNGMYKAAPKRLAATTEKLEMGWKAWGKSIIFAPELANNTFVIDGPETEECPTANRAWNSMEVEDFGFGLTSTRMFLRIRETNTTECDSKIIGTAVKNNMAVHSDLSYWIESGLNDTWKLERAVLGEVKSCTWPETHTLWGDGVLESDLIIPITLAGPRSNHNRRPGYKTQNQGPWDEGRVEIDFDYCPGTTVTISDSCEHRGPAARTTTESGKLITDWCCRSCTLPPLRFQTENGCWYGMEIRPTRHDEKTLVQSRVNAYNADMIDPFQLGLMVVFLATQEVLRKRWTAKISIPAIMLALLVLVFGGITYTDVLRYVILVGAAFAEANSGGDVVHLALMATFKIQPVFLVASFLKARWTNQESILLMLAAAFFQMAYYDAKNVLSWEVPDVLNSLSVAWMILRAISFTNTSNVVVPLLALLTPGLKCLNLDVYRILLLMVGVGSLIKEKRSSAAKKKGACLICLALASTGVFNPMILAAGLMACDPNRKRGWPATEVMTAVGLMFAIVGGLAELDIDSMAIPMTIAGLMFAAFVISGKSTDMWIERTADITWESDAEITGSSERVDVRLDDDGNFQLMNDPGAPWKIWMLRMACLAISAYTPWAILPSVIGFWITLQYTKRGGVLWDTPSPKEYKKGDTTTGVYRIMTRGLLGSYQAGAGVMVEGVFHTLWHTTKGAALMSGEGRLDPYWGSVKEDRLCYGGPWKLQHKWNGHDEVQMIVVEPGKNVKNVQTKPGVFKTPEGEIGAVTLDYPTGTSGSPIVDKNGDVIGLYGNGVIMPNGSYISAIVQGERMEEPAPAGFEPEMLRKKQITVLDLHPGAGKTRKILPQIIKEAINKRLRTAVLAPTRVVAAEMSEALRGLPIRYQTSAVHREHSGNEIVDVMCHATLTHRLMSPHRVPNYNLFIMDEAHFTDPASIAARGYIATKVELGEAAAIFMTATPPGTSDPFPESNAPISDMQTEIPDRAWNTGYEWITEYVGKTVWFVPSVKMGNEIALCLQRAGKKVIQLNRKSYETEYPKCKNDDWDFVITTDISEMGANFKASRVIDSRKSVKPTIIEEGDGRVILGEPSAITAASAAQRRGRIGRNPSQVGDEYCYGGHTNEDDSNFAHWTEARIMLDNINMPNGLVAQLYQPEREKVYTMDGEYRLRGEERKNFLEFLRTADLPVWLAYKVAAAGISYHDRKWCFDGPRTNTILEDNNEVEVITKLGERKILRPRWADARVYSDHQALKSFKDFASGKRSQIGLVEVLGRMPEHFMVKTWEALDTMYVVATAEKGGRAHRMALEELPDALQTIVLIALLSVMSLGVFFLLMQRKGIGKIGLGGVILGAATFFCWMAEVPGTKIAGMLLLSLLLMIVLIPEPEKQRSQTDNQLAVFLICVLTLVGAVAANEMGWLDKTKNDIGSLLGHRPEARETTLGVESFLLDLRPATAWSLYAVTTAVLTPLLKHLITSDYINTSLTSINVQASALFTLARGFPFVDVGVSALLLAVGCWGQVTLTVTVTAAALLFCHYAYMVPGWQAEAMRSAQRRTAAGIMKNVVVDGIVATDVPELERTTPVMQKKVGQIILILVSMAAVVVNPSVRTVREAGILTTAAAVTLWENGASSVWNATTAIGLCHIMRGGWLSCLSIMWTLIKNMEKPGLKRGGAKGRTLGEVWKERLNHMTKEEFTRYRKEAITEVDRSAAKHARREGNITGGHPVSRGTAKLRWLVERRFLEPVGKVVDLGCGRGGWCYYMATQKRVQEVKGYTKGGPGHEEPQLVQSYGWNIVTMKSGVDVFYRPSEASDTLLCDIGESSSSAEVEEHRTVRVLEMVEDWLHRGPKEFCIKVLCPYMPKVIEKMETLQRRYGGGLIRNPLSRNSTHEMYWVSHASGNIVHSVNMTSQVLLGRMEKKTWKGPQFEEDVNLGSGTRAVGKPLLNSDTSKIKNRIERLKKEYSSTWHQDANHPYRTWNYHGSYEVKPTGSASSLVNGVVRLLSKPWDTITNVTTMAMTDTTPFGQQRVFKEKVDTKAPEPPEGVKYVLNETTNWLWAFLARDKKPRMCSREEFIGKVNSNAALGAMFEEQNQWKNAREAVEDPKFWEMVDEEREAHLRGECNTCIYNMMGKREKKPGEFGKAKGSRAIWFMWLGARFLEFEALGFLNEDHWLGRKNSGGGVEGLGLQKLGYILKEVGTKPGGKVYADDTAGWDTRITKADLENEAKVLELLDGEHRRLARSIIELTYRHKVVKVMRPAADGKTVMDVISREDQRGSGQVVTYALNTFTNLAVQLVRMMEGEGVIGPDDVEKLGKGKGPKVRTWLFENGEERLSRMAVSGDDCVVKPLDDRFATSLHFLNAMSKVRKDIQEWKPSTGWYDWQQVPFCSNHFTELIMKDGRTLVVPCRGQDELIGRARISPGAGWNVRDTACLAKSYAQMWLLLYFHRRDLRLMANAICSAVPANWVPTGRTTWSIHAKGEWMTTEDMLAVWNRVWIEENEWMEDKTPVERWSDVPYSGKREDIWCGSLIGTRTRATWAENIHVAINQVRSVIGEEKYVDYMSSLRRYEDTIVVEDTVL

`N=C(N)NCCC[C@H](NC(=O)c1ccc(/C=C2\SC(=O)N(CC3CCCCC3)C2=O)cc1)C(=O)N[C@@H](CCCCN)C(=O)N[C@H](C(N)=O)c1ccccc1`: the IC50 at Genome polyprotein [1] worked out at 750 nM; in [6] it was 1050 nM. For the same compound, the inhibition in the test with dengue virus type 2 [2] is 99.3%; in test [5], 99.6%; in test [8] it was 6.9%. Further, the inhibition result in test [3] was “Active”. The Ki on Genome polyprotein [4] came out at 1300 nM; on Genome polyprotein [7] it was 820 nM.

With `C#CCCN1C(=O)S/C(=C\c2ccc(C(=O)N[C@@H](CCCNC(=N)N)C(=O)N[C@@H](CCCCN)C(=O)N[C@H](C(N)=O)c3ccccc3)cc2)C1=O`, the IC50 at Genome polyprotein [1] is 2120 nM; in test [6], 460 nM. For the same compound, the inhibition entry in the test on dengue virus type 2 [9] was “Active”. For the same compound, the Ki is 400 nM in test [10] and 100 nM in test [13]. Besides, the inhibition amounted to 99.9% with dengue virus type 2 [2], 97.8% in test [5] and 13% in [8]. Also, in the test on dengue virus type 2 [11], the Activity entry was “Dose-dependent effect”. For the same compound, in the test with dengue virus type 2 [12], the result was inactive.

The IC50 is the midpoint of a concentration-inhibition curve. High values mean a need for much substance, low ones inhibition by little substance. The term inhibition denotes the change of the read-out against control, counted positive when it falls. The term Ki denotes the dissociation constant of the complex between target and ligand, obtained from inhibition or displacement.
